Test results published in ChEMBL document CHEMBL3045766, “Potent nematicidal activity of phthalaldehyde, salicylaldehyde, and cinnamic aldehyde against Meloidogyne incognita” (J Agric Food Chem, 2013).
In brackets after ≈: the same amount, converted by molar mass. Activity calls are given as the source filed them. The calls are words filed in the database; no cut-off is given here.

Legend:
Meloidogyne incognita [1] = assay: Nematicidal activity against second-stage juveniles of Meloidogyne incognita (root-knot nematode) after 1 day by inverted microscopic analysis; type: functional, organism-based; settings: 24 h
Summary of the method: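 Stocks in methanol, diluted with water/Tween; double-strength solutions mixed 1:1 with 25 J2 per well (methanol ≤1% final), covered, dark, 28 °C, 1 day. Controls: water and water/Tween 0.2%. Paralysis corrected for water-control mortality; five replicates, experiment run twice; EC50 from log-logistic nonlinear regression.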

Meloidogyne incognita [2] = assay: Nematicidal activity against second-stage juveniles of Meloidogyne incognita (root-knot nematode) after 1 hr by inverted microscopic analysis; type: functional
Summary of the method: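 J2 motility assay: methanol stocks diluted in water/Tween, mixed 1:1 with 25 J2 per well (methanol ≤1% final), kept covered in dark at 28 °C; paralysis scored at 1 h over a concentration range to give EC100. Water and water/Tween 0.2% controls; five replicates, repeated twice.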

Meloidogyne incognita [3] = assay: Nematicidal activity against second-stage juveniles of Meloidogyne incognita (root-knot nematode) assessed as microscopic fracture on cuticle at […] by scanning electron microscopic analysis; type: functional, organism-based
Summary of the method: (§1)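 J2 juveniles were exposed to the aldehyde, with untreated J2 as negative controls. They were postfixed in 1% osmium tetroxide in 0.1 M cacodylate buffer for 1 h, washed in distilled water, and frozen in slush nitrogen. They were then freeze-dried under vacuum overnight (−70 °C rising to room temperature), sputter-coated with 10 nm gold and imaged by secondary-electron SEM at 15 kV.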

Meloidogyne incognita [4] = assay: Nematicidal activity against second-stage juveniles of Meloidogyne incognita (root-knot nematode) assessed as smooth/stretched cuticle at […] by scanning electron microscopic analysis; type: functional, organism-based; summary of the method: as §1
Meloidogyne incognita [5] = assay: Nematicidal activity against second-stage juveniles of Meloidogyne incognita (root-knot nematode) assessed as macroscopic fracture on cuticle at […] by scanning electron microscopic analysis; type: functional, organism-based; summary of the method: as §1
[6] = molecular target: T1, Collagen (Meloidogyne javanica) (UniProt O01945); assay: Covalent binding to Meloidogyne javanica (root-knot nematode) collagen 3 assessed as compound-protein adduct formation at 5 mM by HPLC-ESI-MS analysis
T1 sequence (whole entry): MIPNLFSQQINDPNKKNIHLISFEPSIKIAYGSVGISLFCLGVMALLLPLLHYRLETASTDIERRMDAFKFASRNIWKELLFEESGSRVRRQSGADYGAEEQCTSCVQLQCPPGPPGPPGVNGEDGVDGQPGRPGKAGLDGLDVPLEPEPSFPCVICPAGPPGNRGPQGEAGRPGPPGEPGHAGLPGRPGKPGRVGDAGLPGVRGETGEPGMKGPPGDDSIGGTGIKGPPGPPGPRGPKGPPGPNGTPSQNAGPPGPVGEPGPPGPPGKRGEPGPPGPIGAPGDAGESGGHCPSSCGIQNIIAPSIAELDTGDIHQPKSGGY
Summary of the method: (§2)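 Aldehyde (final 1, 5 or 15 mM) incubated with probe peptide (0.5 mM) in 100 mM Tris-HCl pH 7.4, 25 °C, dark, 24 h, duplicate; stopped with TFA (0.1% final). Diluted in 0.1% TFA, analysed by HPLC-ESI-MS (C18, TFA water/acetonitrile gradient). Adducts quantified label-free as relative XIC peak area of each derivative versus sum of all derivatives; peptide-only control.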

[7] = molecular target: T1, Collagen (Meloidogyne javanica); assay: Covalent binding to Meloidogyne javanica (root-knot nematode) collagen 3 assessed as compound-protein adduct formation at 1 mM by HPLC-ESI-MS analysis; summary of the method: as §2
[8] = molecular target: T1, Collagen (Meloidogyne javanica); assay: Covalent binding to Meloidogyne javanica (root-knot nematode) collagen 3 assessed as compound-protein adduct formation at 15 mM by HPLC-ESI-MS analysis; summary of the method: as §2

Row | Compound | EC50 (Meloidogyne incognita [1]) [µg/mL] | EC100 (Meloidogyne incognita [2]) [mg/L] | other results
1 | CCc1ccc(O)c(C=O)c1 | 53 (≈ 353 µM) | >100 | –
2 | CCCCCCCCCCCCCCCc1ccc(C=O)c(O)c1 | > 1000 | >1000 | –
3 | CCCCC/C=C/C=C/C=O | 12 (≈ 78.8 µM) | >20 | Activity (Meloidogyne incognita [3]): inactive; Activity (Meloidogyne incognita [4]): Active; Activity (Meloidogyne incognita [5]): Active
4 | COc1ccccc1C=O [2-METHOXYBENZALDEHYDE] | > 1000 | >1000 | Activity [6]: 77%; Activity [7]: 74%
5 | O=Cc1ccc2ccccc2c1 [2-NAPHTHALDEHYDE] | 13 (≈ 83.2 µM) | >75 | –
6 | O=Cc1ccccc1[N+](=O)[O-] [2-NITROBENZALDEHYDE] | 120 (≈ 794 µM) | >200 | –
7 | COc1ccc(C=O)cc1OC [3,4-DIMETHOXYBENZALDEHYDE] | > 1000 | >1000 | Activity [6]: 70%; Activity [7]: 65%
8 | CC(=O)c1ccc2c(c1)OCO2 [3,4-METHYLENDIOXY ACETOPHENONE] | > 500 | >500 | –
9 | O=Cc1cccc(C(=O)O)c1 [3-FORMYLBENZOIC ACID] | > 1000 | >1000 | –
10 | O=Cc1cccc(O)c1 [3-HYDROXYBENZALDEHYDE] | 31 (≈ 254 µM) | >250 | –
11 | O=Cc1ccc(O)cc1 [4-HYDROXYBENZALDEHYDE] | 75 (≈ 614 µM) | 500 | –
12 | O=Cc1ccccc1 [BENZALDEHYDE] | > 250 | >100 | Activity [8]: 6%; Activity [6]: 0%; Activity [7]: 0%
13 | Oc1ccccc1O [CATECHOL] | > 500 | >500 | –
14 | O=C(O)/C=C/c1ccccc1 [CINNAMIC ACID] | > 250 | >250 | –
15 | O=C/C=C\c1ccccc1 [CINNAMIC ALDEHYDE] | 12 (≈ 90.8 µM) | >250 | –
16 | CC(C)=CCC/C(C)=C/C=O [CITRAL] | 72 (≈ 473 µM) | >250 | –
17 | CCOP(=O)(SC(C)CC)N1CCSC1=O (configuration not stated) [FOSTHIAZATE] | – | 3 | –
18 | O=Cc1ccco1 [FURFURAL] | 8 (≈ 83.3 µM) | 11 | –
19 | O=Cc1ccccc1O[C@@H]1O[C@H](CO)[C@@H](O)[C@H](O)[C@H]1O [HELICIN] | > 250 | >250 | –
20 | O=Cc1cccc(C=O)c1 [ISOPHTHALIC DICARBOXALDEHYDE] | 15 (≈ 112 µM) | >100 | Activity [8]: 0%; Activity [6]: 0%; Activity [7]: 1%
21 | c1ccc([C@H]2CN3CCSC3=N2)cc1 [LEVAMISOLE] | 4 (≈ 19.6 µM) | >20 | –
22 | COC(=O)c1ccccc1O [METHYL SALICYLATE] | > 1000 | >1000 | –
23 | O=Cc1ccccc1C=O [ORTHO-PHTHALALDEHYDE] | 11 (≈ 82 µM) | >50 | –
24 | C[C@@H]1O[C@@H](O[C@H]2C[C@@H](O)[C@]3(CO)[C@H]4[C@H](O)C[C@]5(C)[C@@H](C6=CC(=O)OC6)CC[C@]5(O)[C@@H]4CC[C@]3(O)C2)[C@H](O)[C@H](O)[C@H]1O [OUABAIN] | > 1000 | >1000 | –
25 | O=CCc1ccccc1 [PHENYLACETALDEHYDE] | 167 (≈ 1390 µM) | 1000 | –
26 | O=Cc1ccc2c(c1)OCO2 [PIPERONAL] | 44 (≈ 293 µM) | >100 | Activity [6]: 30%; Activity [7]: 5%
27 | O=Cc1ccc(O)c(O)c1 [PROTOCATECHUALDEHYDE] | > 1000 | >1000 | Activity [8]: 73%; Activity [6]: 89%; Activity [7]: 72%
28 | Cn1c2cccc(=O)c-2nc2ccccc21 [PYOCYANIN] | 72 (≈ 342 µM) | >250 | –
29 | O=Cc1ccccc1O [SALICYLADEHYDE] | 11 (≈ 90.1 µM) | >25 | Activity (Meloidogyne incognita [3]): inactive; Activity [6]: 57%; Activity (Meloidogyne incognita [4]): Active; Activity (Meloidogyne incognita [5]): Active; Activity [7]: 61%
30 | COc1cc(C=O)ccc1O [VANILLIN] | > 1000 | >1000 | –
